Laboratory results: ChEMBL document CHEMBL3046951, “Volatile constituents from the leaves of Callicarpa japonica Thunb. and their antibacterial activities” (2004)

Legend:
Type in all cases: functional
Listeria monocytogenes [1] = assay: Antimicrobial activity against Listeria monocytogenes ATCC 19111 assessed as growth inhibition rate at 12.48 mg/l after 72 hr by spectrophotometry; settings: ATCC 19111, 72 h, read-out: GI
In short: (§1)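 L. monocytogenes was grown at 30 °C in tryptic soy broth, subcultured for 18 h, and exposed to pure volatile compounds (>95% purity). Growth was followed by Bioscreen C optical density every 24 h for 72 h against a 10% Tween 80 control.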

Staphylococcus aureus [2] = assay: Antimicrobial activity against Staphylococcus aureus ATCC 25923 assessed as growth inhibition rate at 678.64 mg/l after 72 hr by spectrophotometry; settings: ATCC 25923, 72 h, read-out: GI
Salmonella typhimurium [3] = assay: Antimicrobial activity against Salmonella enterica subsp. enterica serovar Typhimurium ATCC 14028 assessed as growth inhibition rate at 25.52 mg/l after 72 hr by spectrophotometry; settings: ATCC 14028, 72 h, read-out: GI
In short: (§2)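 Salmonella Typhimurium ATCC 14028 grown in nutrient broth at 30 °C, precultured 24 h, then subcultured 1:100 for 18 h before testing. Single volatile compounds (>95% pure) were added. OD was read every 24 h over 72 h in a Bioscreen C, with 10% Tween 80 as the comparison control.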

Vibrio parahaemolyticus [4] = assay: Antimicrobial activity against Vibrio parahaemolyticus ATCC 33844 assessed as growth inhibition rate at 135.68 mg/l after 72 hr by spectrophotometry; settings: ATCC 33844, 72 h, read-out: GI
Bacillus cereus [5] = assay: Antimicrobial activity against Bacillus cereus ATCC 11778 assessed as growth inhibition rate at 339.32 mg/l after 72 hr by spectrophotometry; settings: ATCC 11778, 72 h, read-out: GI
In short: (§3)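 Pure volatile compounds (purity >95%; one at 90%) were tested against B. cereus ATCC 11778. The strain was grown at 30 °C in nutrient broth for 24 h, then subcultured for 18 h. Optical density was read in a Bioscreen C every 24 h for 72 h, with 10% Tween 80 as the control.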

Escherichia coli [6] = assay: Antimicrobial activity against Escherichia coli O157:H7 ATCC 43894 assessed as growth inhibition rate at 678.64 mg/l after 72 hr by spectrophotometry; settings: O157:H7 ATCC 43894, 72 h, read-out: GI
In short: (§4)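 Authentic volatiles (>95% purity; 2,4-heptadienal 90%) tested against 18 h subcultures. Growth media: E. coli O157:H7 and S. aureus in tryptic soy broth at 37 °C; L. monocytogenes in tryptic soy broth at 30 °C; V. parahaemolyticus in tryptic soy broth + 3% NaCl at 37 °C; S. typhimurium in nutrient broth at 30 °C. Bioscreen C OD every 24 h for 72 h versus 10% Tween 80 control.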

Listeria monocytogenes [7] = assay: Antimicrobial activity against Listeria monocytogenes ATCC 19111 assessed as growth inhibition rate at 25.52 mg/l after 72 hr by spectrophotometry; settings: ATCC 19111, 72 h, read-out: GI; in short: as §1
Bacillus cereus [8] = assay: Antimicrobial activity against Bacillus cereus ATCC 11778 assessed as growth inhibition rate at 12.48 mg/l after 72 hr by spectrophotometry; settings: ATCC 11778, 72 h, read-out: GI; in short: as §3
Listeria monocytogenes [9] = assay: Antimicrobial activity against Listeria monocytogenes ATCC 19111 assessed as growth inhibition rate at 339.32 mg/l after 72 hr by spectrophotometry; settings: ATCC 19111, 72 h, read-out: GI; in short: as §1
Salmonella typhimurium [10] = assay: Antimicrobial activity against Salmonella enterica subsp. enterica serovar Typhimurium ATCC 14028 assessed as growth inhibition rate at 339.32 mg/l after 72 hr by spectrophotometry; settings: ATCC 14028, 72 h, read-out: GI; in short: as §2
Bacillus cereus [11] = assay: Antimicrobial activity against Bacillus cereus ATCC 11778 assessed as growth inhibition rate at 67.88 mg/l after 72 hr by spectrophotometry; settings: ATCC 11778, 72 h, read-out: GI; in short: as §3
Staphylococcus aureus [12] = assay: Antimicrobial activity against Staphylococcus aureus ATCC 25923 assessed as growth inhibition rate at 339.32 mg/l after 72 hr by spectrophotometry; settings: ATCC 25923, 72 h, read-out: GI
Escherichia coli [13] = assay: Antimicrobial activity against Escherichia coli O157:H7 ATCC 43894 assessed as growth inhibition rate at 25.52 mg/l after 72 hr by spectrophotometry; settings: O157:H7 ATCC 43894, 72 h, read-out: GI
Escherichia coli [14] = assay: Antimicrobial activity against Escherichia coli O157:H7 ATCC 43894 assessed as growth inhibition rate at 12.48 mg/l after 72 hr by spectrophotometry; settings: O157:H7 ATCC 43894, 72 h, read-out: GI
Vibrio parahaemolyticus [15] = assay: Antimicrobial activity against Vibrio parahaemolyticus ATCC 33844 assessed as growth inhibition rate at 678.64 mg/l after 72 hr by spectrophotometry; settings: ATCC 33844, 72 h, read-out: GI
Salmonella typhimurium [16] = assay: Antimicrobial activity against Salmonella enterica subsp. enterica serovar Typhimurium ATCC 14028 assessed as growth inhibition rate at 67.88 mg/l after 72 hr by spectrophotometry; settings: ATCC 14028, 72 h, read-out: GI
Bacillus cereus [17] = assay: Antimicrobial activity against Bacillus cereus ATCC 11778 assessed as growth inhibition rate at 25.52 mg/l after 72 hr by spectrophotometry; settings: ATCC 11778, 72 h, read-out: GI; in short: as §3
Escherichia coli [18] = assay: Antimicrobial activity against Escherichia coli O157:H7 ATCC 43894 assessed as growth inhibition rate at 135.68 mg/l after 72 hr by spectrophotometry; settings: O157:H7 ATCC 43894, 72 h, read-out: GI
Bacillus cereus [19] = assay: Antimicrobial activity against Bacillus cereus ATCC 11778 assessed as growth inhibition rate at 135.68 mg/l after 72 hr by spectrophotometry; settings: ATCC 11778, 72 h, read-out: GI; in short: as §3
Staphylococcus aureus [20] = assay: Antimicrobial activity against Staphylococcus aureus ATCC 25923 assessed as growth inhibition rate at 25.52 mg/l after 72 hr by spectrophotometry; settings: ATCC 25923, 72 h, read-out: GI
Staphylococcus aureus [21] = assay: Antimicrobial activity against Staphylococcus aureus ATCC 25923 assessed as growth inhibition rate at 67.88 mg/l after 72 hr by spectrophotometry; settings: ATCC 25923, 72 h, read-out: GI
Vibrio parahaemolyticus [22] = assay: Antimicrobial activity against Vibrio parahaemolyticus ATCC 33844 assessed as growth inhibition rate at 25.52 mg/l after 72 hr by spectrophotometry; settings: ATCC 33844, 72 h, read-out: GI
Vibrio parahaemolyticus [23] = assay: Antimicrobial activity against Vibrio parahaemolyticus ATCC 33844 assessed as growth inhibition rate at 67.88 mg/l after 72 hr by spectrophotometry; settings: ATCC 33844, 72 h, read-out: GI
Vibrio parahaemolyticus [24] = assay: Antimicrobial activity against Vibrio parahaemolyticus ATCC 33844 assessed as growth inhibition rate at 12.48 mg/l after 72 hr by spectrophotometry; settings: ATCC 33844, 72 h, read-out: GI
Vibrio parahaemolyticus [25] = assay: Antimicrobial activity against Vibrio parahaemolyticus ATCC 33844 assessed as growth inhibition rate at 339.32 mg/l after 72 hr by spectrophotometry; settings: ATCC 33844, 72 h, read-out: GI
Salmonella typhimurium [26] = assay: Antimicrobial activity against Salmonella enterica subsp. enterica serovar Typhimurium ATCC 14028 assessed as growth inhibition rate at 12.48 mg/l after 72 hr by spectrophotometry; settings: ATCC 14028, 72 h, read-out: GI; in short: as §2
Listeria monocytogenes [27] = assay: Antimicrobial activity against Listeria monocytogenes ATCC 19111 assessed as growth inhibition rate at 135.68 mg/l after 72 hr by spectrophotometry; settings: ATCC 19111, 72 h, read-out: GI; in short: as §1
Escherichia coli [28] = assay: Antimicrobial activity against Escherichia coli O157:H7 ATCC 43894 assessed as growth inhibition rate at 67.88 mg/l after 72 hr by spectrophotometry; settings: O157:H7 ATCC 43894, 72 h, read-out: GI; in short: as §4
Bacillus cereus [29] = assay: Antimicrobial activity against Bacillus cereus ATCC 11778 assessed as growth inhibition rate at 678.64 mg/l after 72 hr by spectrophotometry; settings: ATCC 11778, 72 h, read-out: GI; in short: as §3
Listeria monocytogenes [30] = assay: Antimicrobial activity against Listeria monocytogenes ATCC 19111 assessed as growth inhibition rate at 67.88 mg/l after 72 hr by spectrophotometry; settings: ATCC 19111, 72 h, read-out: GI; in short: as §1
Escherichia coli [31] = assay: Antimicrobial activity against Escherichia coli O157:H7 ATCC 43894 assessed as growth inhibition rate at 339.32 mg/l after 72 hr by spectrophotometry; settings: O157:H7 ATCC 43894, 72 h, read-out: GI
Salmonella typhimurium [32] = assay: Antimicrobial activity against Salmonella enterica subsp. enterica serovar Typhimurium ATCC 14028 assessed as growth inhibition rate at 678.64 mg/l after 72 hr by spectrophotometry; settings: ATCC 14028, 72 h, read-out: GI
Staphylococcus aureus [33] = assay: Antimicrobial activity against Staphylococcus aureus ATCC 25923 assessed as growth inhibition rate at 12.48 mg/l after 72 hr by spectrophotometry; settings: ATCC 25923, 72 h, read-out: GI
Staphylococcus aureus [34] = assay: Antimicrobial activity against Staphylococcus aureus ATCC 25923 assessed as growth inhibition rate at 135.68 mg/l after 72 hr by spectrophotometry; settings: ATCC 25923, 72 h, read-out: GI
Salmonella typhimurium [35] = assay: Antimicrobial activity against Salmonella enterica subsp. enterica serovar Typhimurium ATCC 14028 assessed as growth inhibition rate at 135.68 mg/l after 72 hr by spectrophotometry; settings: ATCC 14028, 72 h, read-out: GI; in short: as §2
Listeria monocytogenes [36] = assay: Antimicrobial activity against Listeria monocytogenes ATCC 19111 assessed as growth inhibition rate at 678.64 mg/l after 72 hr by spectrophotometry; settings: ATCC 19111, 72 h, read-out: GI
In short: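 Pure volatile compounds (>95% purity) tested on Listeria monocytogenes ATCC 19111 in tryptic soy broth at 30 °C. Inoculum: 24 h culture subcultured (0.1 mL into 9.9 mL broth) and grown 18 h. Growth followed by Bioscreen C optical density every 24 h for 72 h against a 10% Tween 80 control.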

C=C[C@H](O)CCCCC
inhibition of growth at 12.48 µg/mL (Listeria monocytogenes [1]): 5.4%
inhibition of growth at 678.64 µg/mL (Staphylococcus aureus [2]): 80.6%
inhibition of growth at 25.52 µg/mL (Salmonella typhimurium [3]): 16.7%
inhibition of growth at 135.68 µg/mL (Vibrio parahaemolyticus [4]): 21.5%
inhibition of growth at 339.32 µg/mL (Bacillus cereus [5]): 54.6%
inhibition of growth at 678.64 µg/mL (Escherichia coli [6]): 96.5%
inhibition of growth at 25.52 µg/mL (Listeria monocytogenes [7]): 6.7%
inhibition of growth at 12.48 µg/mL (Bacillus cereus [8]): 0%
inhibition of growth at 339.32 µg/mL (Listeria monocytogenes [9]): 27.3%
inhibition of growth at 339.32 µg/mL (Salmonella typhimurium [10]): 79.1%
inhibition of growth at 67.88 µg/mL (Bacillus cereus [11]): 4.2%
inhibition of growth at 339.32 µg/mL (Staphylococcus aureus [12]): 50.2%
inhibition of growth at 25.52 µg/mL (Escherichia coli [13]): 6.3%
inhibition of growth at 12.48 µg/mL (Escherichia coli [14]): 8.3%
inhibition of growth at 678.64 µg/mL (Vibrio parahaemolyticus [15]): 98.8%
inhibition of growth at 67.88 µg/mL (Salmonella typhimurium [16]): 17.7%
inhibition of growth at 25.52 µg/mL (Bacillus cereus [17]): 0%
inhibition of growth at 135.68 µg/mL (Escherichia coli [18]): 8.9%
inhibition of growth at 135.68 µg/mL (Bacillus cereus [19]): 7.6%
inhibition of growth at 25.52 µg/mL (Staphylococcus aureus [20]): 6.6%
inhibition of growth at 67.88 µg/mL (Staphylococcus aureus [21]): 5.7%
inhibition of growth at 25.52 µg/mL (Vibrio parahaemolyticus [22]): 14.3%
inhibition of growth at 67.88 µg/mL (Vibrio parahaemolyticus [23]): 13.5%
inhibition of growth at 12.48 µg/mL (Vibrio parahaemolyticus [24]): 11.1%
inhibition of growth at 339.32 µg/mL (Vibrio parahaemolyticus [25]): 90.4%
inhibition of growth at 12.48 µg/mL (Salmonella typhimurium [26]): 18.2%
inhibition of growth at 135.68 µg/mL (Listeria monocytogenes [27]): 8.2%
inhibition of growth at 67.88 µg/mL (Escherichia coli [28]): 7.9%
inhibition of growth at 678.64 µg/mL (Bacillus cereus [29]): 90.8%
inhibition of growth at 67.88 µg/mL (Listeria monocytogenes [30]): 5%
inhibition of growth at 339.32 µg/mL (Escherichia coli [31]): 87.2%
inhibition of growth at 678.64 µg/mL (Salmonella typhimurium [32]): 98.4%
inhibition of growth at 12.48 µg/mL (Staphylococcus aureus [33]): 3.6%
inhibition of growth at 135.68 µg/mL (Staphylococcus aureus [34]): 8.7%
inhibition of growth at 135.68 µg/mL (Salmonella typhimurium [35]): 25.4%
inhibition of growth at 678.64 µg/mL (Listeria monocytogenes [36]): 39.8%
